# Shown are actives, neighbours in structure and some others; about 1.2% of the full set was active somewhere.
# zfTRPN1 agonist – agonists of zebrafish TRPN1 channel; HEK293 zebrafish TRPN1-YFP, Fluo-8 calcium fluorescence; 100% = response to 87 µM carbachol; hit rate 0.18% among 220,000; AID 1424; activation, % at 3 µM;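 active = activation above its plate's cutoff, the mean activation of test wells on that plate plus 3 SD, cut at about 19% in these data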;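 note: 0% = DMSO alone and 100% = 87 µM carbachol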
#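 Control set: carbachol 87 µM as high control, DMSO as low control; system: HEK293 stable line with zebrafish TRPN1-YFP; read-out: % activation versus carbachol response; detection: intracellular calcium fluorescence with Fluo-8; doses: single test compound dose, 3 µM nominal, 0.3% DMSO; schedule: dye 1 h 37 °C plus 30 min RT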
# TRPML3 agonist – agonists of human TRPML3 channel; activation, % at 3 µM; hit rate 0.29% among 220,000; AID 1448; HEK293 TRPML3-YFP, Fluo-8 calcium fluorescence; 100% = the carbachol control signal; Q8TDD5;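 active = activation above its plate's cutoff, the mean activation of the plate's test wells plus 3 SD, cut at about 12% in these data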;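 note: 0% = DMSO only wells and 100% = carbachol wells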
# Target sequence (Q8TDD5 whole entry, looked up): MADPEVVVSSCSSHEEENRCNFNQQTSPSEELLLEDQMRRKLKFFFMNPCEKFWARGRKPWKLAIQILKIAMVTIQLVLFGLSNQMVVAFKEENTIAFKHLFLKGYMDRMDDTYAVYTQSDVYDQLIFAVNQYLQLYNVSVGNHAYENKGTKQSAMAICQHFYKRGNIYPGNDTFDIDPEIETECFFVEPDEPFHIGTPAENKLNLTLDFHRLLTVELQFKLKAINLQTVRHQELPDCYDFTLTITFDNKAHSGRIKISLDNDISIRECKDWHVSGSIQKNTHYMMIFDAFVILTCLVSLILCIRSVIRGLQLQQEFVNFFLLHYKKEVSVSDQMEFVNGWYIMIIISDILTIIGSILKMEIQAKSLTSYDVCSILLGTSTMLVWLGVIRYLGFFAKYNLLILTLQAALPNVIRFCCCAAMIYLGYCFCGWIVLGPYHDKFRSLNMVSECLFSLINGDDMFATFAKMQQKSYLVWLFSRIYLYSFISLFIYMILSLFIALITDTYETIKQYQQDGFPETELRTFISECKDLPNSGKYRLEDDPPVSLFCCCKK
#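 Test system: TRPML3-YFP stable HEK293 cells. Doses: single point at 3 µM. Incubation: dye loading 1 h 37 °C then 30 min ambient, 125 s read. Signal: Fluo-8 calcium dye fluorescence, ex 470-495, em 515-575 nm. Measure: percent activation from peak-to-basal fluorescence ratio, scaled between DMSO and carbachol.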
# CRFR2-BP antag – CRF-BP/CRF-R2 complex antagonism; HEK293 CRF-R2/CRF-BP, CRF-induced calcium fluorescence; inhibition, % at 11.8 µM; hit rate 0.59% among 350,000; AID 588475;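 active = inhibition of the ligand-induced calcium signal above about 50% at the single tested concentration, limit read from the data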
# CRFBP-R2 agonist – agonists of human CRF-binding protein/CRF-R2 receptor complex; hit rate 0.46% among 350,000; activation, % at 13.2 µM; HEK293 CRF-R2/CRF-BP, calcium dye fluorescence (FLIPR); percent of saturating CRF peptide response;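 active = activation of at least 50%, plus an integration ratio under a set limit after plate pattern correction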;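 note: plate controls were neutral control wells without compound for no effect and CRF at EC100 for full effect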
# * hit, by the source's call; x = no result given.
SMILES,zfTRPN1 agonist,TRPML3 agonist,CRFR2-BP antag,CRFBP-R2 agonist
O=S(=O)(c1ccc(Cl)cc1)N1CCN(S(=O)(=O)N2CCCCCC2)CC1,1,1,5,5
CCCCN1C(=O)/C(=C2/Sc3ccc(OC)cc3N2CC)SC1=S,x,x,-7,23
Cc1oc(-c2ccoc2)nc1CN(Cc1ccccc1)CC1CC1,0,0,3,0
CC(C)NC(=O)N(C)C[C@H]1OCc2cnnn2CCCC(=O)N([C@H](C)CO)C[C@H]1C,x,x,-15,53*
O=[N+]([O-])c1cccc(-c2ccc(/C=N/Nc3nc(N4CCCCC4)nc(N4CCCCC4)n3)o2)c1,0,1,6,-1
Cc1cc2c(NS(=O)(=O)c3ccc(F)cc3)cccc2nn1,1,1,113*,0
CCOC(=O)c1oc2cccc(O)c2c1CN(Cc1ccccc1)C(C)=O,-2,-1,-17,-2
CCOc1cc(C2C3=C(CC(C)(C)CC3=O)N(CCOC)C3=C2C(=O)CC(C)(C)C3)ccc1OC,x,x,4,-2
C/C(=N\NC(=O)c1cc(Cl)ccc1O)c1ccc(Br)s1,1,1,52*,31
Cc1ccc(-c2n[nH]c(=S)n2/N=C/c2cccn2C)cc1,-2,-2,52*,-5
CCOC(=O)C1(Cc2ccc(OC)cc2)CCN(C(=O)C2CCCO2)CC1 (stereo not given),2,0,-2,1
CCOC(=O)N1CCN(C(=O)CSc2nnc(-c3ccc(C(C)(C)C)cc3)o2)CC1,1,0,89*,-2
Cc1[nH]c2ccccc2c1/C=C/c1cc[n+](C)cc1,1,2,-94,81*
c1cc(-c2nnc(-c3ccncc3)o2)ccn1,0,0,-8,1
O=C(N/N=C/c1c(O)ccc2ccccc12)c1ccc(Br)o1,x,x,-50,101*
COc1cccc(C2=CC(c3cc(OC)ccc3OC)n3nnnc3N2)c1 (stereo not given),-2,-1,2,0
CCN(CC)Cc1c(C)[nH]c2ccc(NC(C)=O)cc2c1=O,x,x,67*,0
O=c1cc(-c2ccccc2)nc2nc(CCc3ccccc3)[nH]n12,1,1,10,-1
CCOc1ccc(/C=N/OCC(=O)NC(c2ccccc2)c2ccccc2)cc1,0,0,-142,54*
O=C(COc1cccc2c1CCN(Cc1ccc(Br)cc1)C2=O)NCc1ccco1,-1,-1,64*,-1
C#CCN(Cc1ccco1)C(=O)c1cc(COc2cccc3cccnc23)on1,x,x,9,-1
Cc1c(C(=O)N2CCCCC2)c(S(=O)(=O)NCCc2ccccc2)c(C)n1C,x,x,-8,0
COc1ccc(C(=O)Nc2ccc(C(=O)NCCc3ccccc3)cc2)cc1,0,1,3,-1
Cc1nn(-c2ccccc2)c(C)c1/C=N/n1c(-c2ccccc2Br)n[nH]c1=S,-5,0,71*,-6
Cc1ccc(C(=O)OCn2nnc3ccccc3c2=O)cc1[N+](=O)[O-],0,2,79*,-3
SMILES,zfTRPN1 agonist,TRPML3 agonist,CRFR2-BP antag,CRFBP-R2 agonist
COc1cccc(CNc2nc(-c3cccnc3)nc3ccccc23)c1,-1,1,96*,-2
Cc1cc(/C=N/NC(=O)c2c(Br)cnn2C)c(C)n1-c1cccc(Br)c1,-2,-1,18,2
Cc1cc(O)c(Sc2ccc(Cl)cc2)c(=O)[nH]1,x,x,1,-2
CCNC1=C(Cl)C(=O)c2ccccc2C1=O,-1,0,9,-2
CN(CC(=O)NCc1ccc(F)cc1)S(=O)(=O)c1ccc(Br)s1,x,x,72*,-1
O=C(NC(=S)N1CCN(c2ccc(F)cc2)CC1)c1cccs1,-1,0,50*,1
Cc1ccc(C(=O)COC(=O)CNC(=O)COc2ccccc2C)cc1C,0,-1,14,0
CO/N=C/C(c1ncc(C(F)(F)F)cc1Cl)S(=O)(=O)c1ccccc1 (stereo not given),x,x,-8,1
CC(C)(CN1CCCC1)NC(=O)C1CCC(=O)N(CCCN2CCOCC2)C1 (stereo not given),x,x,0,-2
Clc1ccccc1NN(Cc1ccncc1)c1ccccc1Cl,x,x,53*,-4
FC(F)(F)c1cccc(-c2nc3nc(Cl)c(Cl)nc3[nH]2)c1,32*,14*,38,81*
Cc1ccc(-c2ccc(CN3C(C)C(=O)N(Cc4cn(Cc5ccco5)nn4)CCS3(=O)=O)cc2)cc1 (stereo not given),x,x,-13,0
CCOc1ccc(CCNC(=O)C2CCCN(c3ncnc4c3nc3n4CCCCC3)C2)cc1 (stereo not given),x,x,115*,-2
CC1(C)CC(=O)C(C=Nc2ccc(C(=O)c3ccccc3)cc2N=CC2=C(O)CC(C)(C)CC2=O)=C(O)C1,4,3,-130,105*
CC[n+]1c(/C=C/c2c[nH]c3ccccc23)ccc2cc(C)ccc21,30*,10,-303,271*
Cc1ccc(NC(=O)CSc2nnc(Cn3cnc4ccccc43)o2)cc1,1,0,0,0
CC1CC1c1ccc(/C=C(\C#N)C(=O)Nc2ccc(Cl)cc2)o1 (stereo not given),1,1,-16,10
Cc1ccc(C(=O)/C=C/c2c[nH]c3ccccc23)cc1,1,0,6,5
Cc1ccc2cccc(Oc3ncnc4scc(-c5ccccc5)c34)c2n1,0,0,66*,0
O=C(Nc1ccccc1Oc1cccnc1)C1CCCN(Cc2ccccc2O)C1 (stereo not given),x,x,99*,-4
COc1ccc2nc(/N=C/c3c(C)[nH]n(-c4ccc(C)cc4C)c3=O)sc2c1,-1,0,15,65*
COc1ccc2c3c(cccc13)C(=O)CC2,x,x,-95,139*
O=C1c2ccccc2OC2(C=Cc3ccccc3O2)N1Cc1ccccc1 (stereo not given),1,0,56*,-1
COc1ccc(-c2nnc(SCC(=O)N3CCN(c4ccccc4)CC3)o2)cc1OC,1,0,-11,-2
COc1cccc(C2C=C(c3ccc(OC)cc3OC)Nc3nnnn32)c1 (stereo not given),2,1,-6,81*

# Screens as filed in PubChem BioAssay.
